Assay results gathered from unrelated publications.
Read-out: cell growth or viability

SMILES	cell line	technique	time	IC50
CCC(=O)Nc1nc2cc(-c3ccc4ncn(Cc5ccccc5)c(=O)c4c3)ccc2s1	NCI-H1975	MTT	72 h	> 20000 nM
CCCCC(=O)Nc1ccc(-c2ccc3ncn(CC4CC4)c(=O)c3c2)cn1	NCI-H1975	CCK-8	72 h	79 nM
COC[C@H](NC(=O)c1ccn(S(C)(=O)=O)c1)C(=O)Nc1nc(-c2cccc(N3C[C@@H](C)O[C@@H](C)C3)n2)cs1	HCC515	ATP luminescence	7 days	119 nM
CCCn1cnc2ccc(-c3ccc(NC(=O)CNCC)nc3)cc2c1=O	NCI-H1975	CCK-8	72 h	8790 nM
O=C(NCCc1ccccc1)Nc1nc2cc(-c3ccc4ncn(CCN5CCOCC5)c(=O)c4c3)ccc2s1	NCI-H1975	MTT	72 h	3200 nM
COc1cccc2c1C(=O)c1c(O)c3c(c(O)c1C2=O)C[C@@](O)(C(=O)CO)C[C@@H]3O[C@H]1C[C@H](N)[C@H](O)[C@H](C)O1	Pfeiffer	–	96 h	90.7 nM
CCCCC(=O)Nc1ccc(-c2ccc3ncn(CCC)c(=O)c3c2)cc1	NCI-H1975	CCK-8	72 h	9810 nM
COc1ccc(NC(=O)Nc2nc3cc(-c4ccc5ncn(CCN6CCOCC6)c(=O)c5c4)ccc3s2)cc1	NCI-H1975	MTT	72 h	> 20000 nM
Cc1ncsc1-c1ccc(CNC(=O)[C@@H]2C[C@@H](O)CN2C(=O)[C@@H](NC(=O)C2(F)CC2)C(C)(C)C)c(OCCOc2ccc(CN3CCN(c4cc(-c5ccccc5O)nnc4N)CC3)cc2)c1	HCC515	ATP luminescence	7 days	261 nM
COc1ccc(C[C@H](N)C(=O)N[C@H]2[C@@H](O)[C@H](n3cnc4c(N(C)C)ncnc43)O[C@@H]2CO)cc1	HEK293	resazurin	72 h	720 nM
CCCCn1cnc2ccc(-c3ccc(NC(=O)NCCC)nc3)cc2c1=O	NCI-H1975	CCK-8	72 h	8750 nM
Nc1ccn([C@@H]2O[C@H](CO)[C@@H](O)C2(F)F)c(=O)n1	HEK293	MTT	24 h	24.2 µg/mL
O=C(Nc1ccc(-c2ccc3ncn(Cc4ccc5c(c4)OCO5)c(=O)c3c2)cn1)c1ccccc1	NCI-H1975	CCK-8	72 h	> 10000 nM
O=C(Nc1ccc(F)cc1)Nc1nc2cc(-c3ccc4ncn(CCC5CCCCC5)c(=O)c4c3)ccc2s1	NCI-H1975	MTT	72 h	5970 nM
Cc1cccc(NC(=O)Nc2ccc(-c3ccc4ncn(Cc5ccccc5)c(=O)c4c3)cn2)c1	NCI-H1975	CCK-8	72 h	> 10000 nM
O=C(Nc1ccc(C(F)(F)F)cc1)Nc1nc2cc(-c3ccc4ncn(CCN5CCOCC5)c(=O)c4c3)ccc2s1	NCI-H1975	MTT	72 h	1770 nM
CC(C)(C)c1cnc(CSc2cnc(NC(=O)C3CCN(C(=O)CCCCCCCN4Cc5cc6c(cc5C4)C(=O)N(C4CCC(=O)NC4=O)C6=O)CC3)s2)o1 (centres unmarked)	A673	MTT	–	75.4 nM
COc1cc(C2C3=C(COC3=O)N(CCO)c3cc4c(cc32)CCC4)cc(OC)c1OC (centres unmarked)	HEK293	ATP luminescence	48 h	1550 nM
CN(C)CCn1cnc2ccc(-c3ccc4sc(NC(=O)Nc5ccc(F)cc5)nc4c3)cc2c1=O	NCI-H1975	MTT	72 h	1390 nM
Nc1cccc2c1C(=O)N(C1CCC(=O)NC1=O)C2=O (centres unmarked)	TMD8	CCK-8	7 days	> 20000 nM
